Screening data (PubChem)
This is a sample that favours compounds with a hit; in the whole collection about 2.3% have one here.
PAFAH2 FP inh – inhibitors of human PAFAH2; inhibition, % at 3.39 µM; 0.99% of 340,000 active; recombinant PAFAH2, FP-rhodamine activity probe, fluorescence polarization;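 active = inhibition above the mean over all tested compounds plus 3 SD, cut at about 30% in these data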;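 also: inhibitors block probe labeling of enzyme so polarization drops; 0% = enzyme with DMSO and 100% = wells lacking PAFAH2 protein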
TDP2 inh – blocks human TDP2 phosphodiesterase activity. O95551. recombinant TDP2, T5PNP hydrolysis, p-nitrophenol absorbance 415 nm. inhibition, % at 12.8 µM. 0.34% of 370,000 active;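 active = inhibition above the mean of all tested compounds plus 3 SD, set per campaign, cut at about 25% in these data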;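 also: 0% = DMSO with enzyme and 100% = buffer with substrate but no TDP2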
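Read-out basis: percent inhibition. System: recombinant human TDP2. Buffer or medium: Mg2+-containing Tris-HCl buffer, pH 7.5. Repeats: single replicate. Timing: reaction 2 h, 37 °C. Benchmarks: high control without enzyme, low control DMSO plus TDP2. Probe or stimulus: 5 mM T5PNP. Doses: 12.8 µM only. Measured by: epi absorbance of p-nitrophenol freed from T5PNP by hydrolysis.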
PAFAH1B2 inh – blocks human PAF acetylhydrolase 1b catalytic subunit 2; P68402; recombinant PAFAH1B2, FP-rhodamine activity probe, fluorescence polarization; inhibition, % at 3.39 µM; 1.2% of 340,000 active; AID 492953;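 active = inhibition above the mean of all tested compounds plus 3 SD, cut at about 24% in these data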;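 also: 0% = enzyme with DMSO and 100% = wells lacking PAFAH1B2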
Target sequence (P68402 whole entry, looked up): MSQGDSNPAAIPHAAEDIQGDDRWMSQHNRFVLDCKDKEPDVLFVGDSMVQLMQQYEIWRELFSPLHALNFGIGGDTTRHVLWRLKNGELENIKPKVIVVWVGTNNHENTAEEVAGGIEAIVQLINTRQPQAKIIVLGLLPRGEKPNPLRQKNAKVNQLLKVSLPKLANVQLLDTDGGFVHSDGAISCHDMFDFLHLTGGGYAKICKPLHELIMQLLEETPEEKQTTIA
PAFAH1B3 FP inh – PAFAH1B3 (human) inhibition. inhibition, % at 3.39 µM. 0.28% of 340,000 active. recombinant PAFAH1B3, FP-rhodamine probe, fluorescence polarization;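 active = inhibition above the screen-wide average of all tested compounds plus 3 SD, cut at about 25% in these data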;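 also: 0% = enzyme with DMSO only and 100% = wells lacking PAFAH1B3 protein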
Target sequence (Q15102 whole entry, looked up): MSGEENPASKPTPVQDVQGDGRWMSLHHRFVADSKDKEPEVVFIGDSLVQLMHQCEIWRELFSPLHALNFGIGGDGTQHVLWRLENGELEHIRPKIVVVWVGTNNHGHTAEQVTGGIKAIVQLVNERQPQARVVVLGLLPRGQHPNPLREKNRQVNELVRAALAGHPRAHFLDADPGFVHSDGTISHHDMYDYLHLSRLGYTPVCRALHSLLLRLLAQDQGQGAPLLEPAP
Apaf-1 inh – blocks human Apaf-1 apoptosome activity; reconstituted apoptosome caspase-3 activity, DEVD-Rh110 fluorescence; O14727; AID 489030; inhibition, % at 20 µM; 0.71% of 330,000 active; active = inhibition of at least 40% at 20 µM;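 also: plate controls were DMSO wells for no effect and DEVD-CHO caspase inhibitor wells for full effect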
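System – cell-free apoptosome with Apaf-1, procaspase-3 and caspase-9 · Buffer or medium – pH 7.5 Hepes buffer with CHAPS, BSA, DTT · Also added – cytochrome c with DEVD-Rh110 · Times – 30 min compound preincubation, 50 min activation, room temperature · Technique – Rh110 fluorescence intensity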
PAFAH2 FP conf – confirmation of human PAFAH2 inhibitors | shares compounds with PAFAH2 FP inh | recombinant PAFAH2, FP-rhodamine activity probe, fluorescence polarization | inhibition, % at 3.39 µM | 65% of 2,300 active;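 active = mean inhibition over three repeats above a set limit taken from the earlier primary screen, cut at about 30% in these data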;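 also: inhibitor blocks binding of rhodamine activity probe so polarization falls; 0% = enzyme with DMSO and 100% = wells lacking PAFAH2 protein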
PAFAH1B3 conf FP – PAFAH1B3 (human) inhibition, confirmed. recombinant PAFAH1B3, FP-Rh activity-based probe, fluorescence polarization. shares compounds with PAFAH1B3 FP inh. inhibition, % at 3.39 µM. 30% of 390 active;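 active = average inhibition over triplicate runs above the hit cutoff set in the earlier primary screen, cut at about 25% in these data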;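 also: 0% = enzyme with DMSO and 100% = wells lacking PAFAH1B3 protein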
TDP2 confirm – confirmation of human TDP2 inhibitors; inhibition, % at 12.8 µM; 22% of 1,100 active; recombinant human TDP2, absorbance read-out; shares compounds with TDP2 inh; in the data active = inhibition above about 25%;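 also: 0% = vehicle with enzyme and 100% = no enzyme buffer only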
Starred values were filed as active, the others as inactive; . = no result given.

SMILES | PAFAH2 FP inh | TDP2 inh | PAFAH1B2 inh | PAFAH1B3 FP inh | Apaf-1 inh | PAFAH2 FP conf | others
COc1ccc(OC(=O)N(C)C[C@H]2OCc3cnnn3CCCC(=O)N([C@@H](C)CO)C[C@@H]2C)cc1 | . | -5.9 | . | . | . | .
COC(=O)C1=C(c2ccc(OC(F)(F)F)cc2)C[C@@H]2CC[C@H]1N2C(=O)NCc1ccco1 | . | 0.6 | . | . | . | .
C=CCN1C(=O)/C(=C/c2cc(C)n(-c3cccnc3)c2C)C(=O)NC1=S | 30.9* | 4.7 | 8.0 | -0.9 | . | 10.1
C=C1C(=O)C(C)=C2C(=O)N3Cc4[nH]c5ccccc5c4CC3(C(=O)OC)C12 (stereo not drawn) | . | 7.0 | . | . | . | .
COc1cc(/C=C2\C(=O)NC(=O)N(c3ccccc3)C2=O)c([N+](=O)[O-])cc1OC | 6.6 | 24.9* | 2.6 | 4.5 | . | . | TDP2 confirm=9.2
O=C(COc1ccccc1F)N1CCN(CCN2C(=O)c3cccc4cccc(c34)C2=O)CC1 | 2.3 | -1.4 | 2.0 | 28.0* | 6.2 | . | PAFAH1B3 conf FP=5.3
COc1ccc(C(O)P(=O)(Oc2ccccc2)Oc2ccccc2)cc1 (stereo not drawn) | 33.4* | -8.2 | -0.9 | 4.6 | 11.8 | 18.3
Cc1cc(/C=C2\C(=O)NC(=O)N(c3ccc(Cl)cc3)C2=O)c(C)n1-c1sc2c(c1C#N)CCCC2 | 33.5* | -12.2 | 3.2 | 3.8 | 15.6 | 17.5
CN1CC[C@@]2(C)c3cc(O)ccc3N(C)[C@@H]12 | 3.1 | 12.6 | 13.2 | 40.2* | . | . | PAFAH1B3 conf FP=5.3
CC(C)N1CCN(Cc2cccc([N+](=O)[O-])c2)CC1 | 117.5* | 2.5 | 9.2 | 5.0 | 0.2 | 4.6
Oc1c(Br)cc(Br)cc1Br | 1.1 | -2.7 | 3.6 | 1.8 | 5.7 | .
CCOC(=O)CC[C@@H]1CC[C@]2(CCCN(Cc3cccnc3)C2)O1 | . | 8.9 | . | . | . | .
Cc1ccccc1-n1c(C)cc(/C=C2/C(=O)NC(=O)N(Cc3ccco3)C2=O)c1C | 41.7* | -5.2 | 2.8 | 15.0 | 20.7 | 45.6*
C[C@H](NC(=O)OCc1ccccc1)C(=O)NC(Cc1ccccc1)P(=O)(Oc1ccccc1)Oc1ccccc1 (stereo partly drawn) | . | -8.6 | . | . | . | .
COc1ccc(-c2nc3ccccc3c(=O)n2-c2ccc(OC)cc2)cc1 | 3.6 | 17.9 | -1.2 | 0.7 | -1.7 | .
COC1CCCCC1NCCc1ccccc1 (stereo not drawn) | 0.8 | 25.9* | -1.0 | 8.4 | -11.8 | . | TDP2 confirm=-2.2
Cc1cc(/C=C2\C(=O)NC(=O)N(Cc3ccccc3Cl)C2=O)c(C)n1-c1ccc(C(=O)O)cc1 | 33.7* | 4.8 | 4.5 | -1.4 | 8.1 | 24.2
CC[C@]12CCN(CC3(O)CC3)C(Cc3ccc(O)cc31)C2(C)C | . | 4.5 | . | . | . | .
CC(C)(C)NC(=O)C1CN=C(c2ccccc2)c2cc(Cl)ccc2N1C(=O)C1CCC1 (stereo not drawn) | . | 8.1 | . | . | . | .
COc1cc(/C=C2\C(=O)NC(=O)N(c3ccccc3)C2=O)cc(OC)c1O | -1.3 | 6.4 | 4.5 | 10.3 | -14.7 | .
O=C(NCCN1CCC2(CC1)C(=O)NCN2c1ccccc1)c1cccs1 | . | 8.2 | . | . | . | .
CC(NC(=O)OCc1ccccc1)[P+](=O)O (stereo not drawn) | . | -6.4 | . | . | . | .
CCC(C)N1C(=O)/C(=C\c2cc3c4c(c2)CCCN4CCC3)C(=O)NC1=S (stereo not drawn) | 36.2* | 2.1 | 10.7 | -4.6 | -2.0 | 20.4
N#CCCC#N | . | 2.4 | . | . | . | .
O=[N+]([O-])c1ccc(O)c([N+](=O)[O-])c1 | 0.6 | -10.8 | 7.3 | 8.1 | 4.2 | .
SMILES | PAFAH2 FP inh | TDP2 inh | PAFAH1B2 inh | PAFAH1B3 FP inh | Apaf-1 inh | PAFAH2 FP conf | others
Cc1ccccc1C(=O)NCCN1CCC2(CC1)C(=O)NCN2c1ccccc1 | . | 1.8 | . | . | . | .
Oc1c(Cl)cccc1Cc1cc(Cl)cc(Cl)c1O | 37.4* | -4.7 | 5.0 | 5.8 | . | 25.2
CN1C2CCC1C(C(=O)Oc1ccccc1)C(c1ccc(Cl)cc1)C2 (stereo not drawn) | . | 4.8 | . | . | . | .
Cn1cc(/C=C2\C(=O)NC(=O)N(c3ccccc3)C2=O)c2ccccc21 | 39.3* | 3.6 | 4.9 | 7.3 | 0.8 | 36.0*
Cn1cc(C(=O)OCC(=O)NC2(C#N)CCCCC2)c2ccccc21 | 80.7* | -0.7 | 5.9 | 6.0 | 3.6 | 80.6*
CC(C)(C)n1cccc1/C=C1\C(=O)NC(=O)N(c2ccccc2)C1=O | 50.1* | 10.2 | 8.8 | -2.4 | -7.8 | 44.1*
C=CCOC(=O)C1C(C(=O)O)C2(Cl)C(Cl)=C(Cl)C1(Cl)C2(Cl)Cl (stereo not drawn) | 31.3* | 7.4 | 20.7 | 8.4 | . | 21.4
Cc1cc(OCC(=O)N2C[C@H]3C[C@@H](C2)c2cccc(=O)n2C3)c2c(C)cc(=O)oc2c1 | 38.3* | -5.5 | -0.2 | 5.8 | 0.6 | -2.6
Nc1c(C(=O)NC2CCCC2)c2nc3ccccc3nc2n1CC1CCCO1 (stereo not drawn) | 6.9 | 5.7 | 2.1 | 26.5* | 94.4* | . | PAFAH1B3 conf FP=14.5
O=C1NC(=O)C(Sc2ccccc2[N+](=O)[O-])C(=O)N1 | 24.6 | 50.9* | 8.4 | 8.3 | 12.0 | . | TDP2 confirm=32.8*
COc1ccc([C@@H]2C[C@H]3[C@@H](CN2)CON3C)cc1 | . | -1.6 | . | . | . | .
O=C(O)CC1OCC=C2CN3CCC45C6=CC(=O)C(=O)C([N+](=O)[O-])=C6NC4C1C2CC35 (stereo not drawn) | 9.1 | . | 10.3 | 71.5* | . | . | PAFAH1B3 conf FP=9.4
O=C(O)c1ccc(-[n+]2c(-c3ccccc3)cc(-c3ccccc3)cc2-c2ccccc2)cc1 | 4.5 | 7.4 | -1.2 | -5.9 | -2.8 | .
CCC(C)N1C(=O)/C(=C\c2ccc(N3CCCCCC3)cc2)C(=O)NC1=S (stereo not drawn) | -0.1 | -2.2 | -9.0 | -27.6 | 4.0 | .
CC(C)C(C(=O)NC(C)(C)C)N1C(=O)CN=C(c2ccccc2)c2ccccc21 (stereo not drawn) | . | -4.1 | . | . | . | .
Cc1nc2ccccn2c1P(=S)(c1ccccc1)c1ccccc1 | . | -3.5 | . | . | . | .
Cc1ccccc1[N+](=O)[O-] | 1.6 | -0.8 | -0.6 | 0.5 | -6.7 | .
O=C(O)CC1OCC=C2CN3CCC45c6ccccc6NC4C1C2CC35 (stereo not drawn) | 2.5 | 6.6 | -0.6 | 0.1 | -0.2 | .
Cn1cc(C(=O)OCC(=O)NC2(C#N)CCCC2)c2ccccc21 | 65.3* | -3.3 | 0.2 | 3.2 | 6.6 | 49.2*
O=P(Oc1ccccc1)(Oc1ccccc1)C(O)c1ccc(Cl)cc1 (stereo not drawn) | 13.9 | -1.4 | 1.9 | 2.6 | -0.7 | .
O=C(O)C1C(C(=O)O)C2(Cl)C(Cl)=C(Cl)C1(Cl)C2(Cl)Cl (stereo not drawn) | 27.6 | 9.5 | 6.3 | 4.1 | -2.2 | .
